From PMC11066580 (Inorganic chemistry, 2024)

How the values were obtained:
CTSB = CTSB (Mus musculus, UniProt P10605); assay: Cathepsin activity in lysates of treated 4T1 cells, substrate Z-Arg-Arg-AMC; format: cell-based, murine; conditions: 1 μM, 4 h, then 1 h, relative to vehicle control
Procedure, shortened: (§1)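 4T1 cells were given vehicle, 1 μM test compound, or 1 μM E64d (permeable positive control) for 4 h. Medium was then replaced, and cells received green light (520–525 nm) for 10 min or were kept dark, then incubated 1 h. Substrate 100 μM final; AMC fluorescence (ex 360/em 430 nm) read every 30 s for 5 min at 37 °C; % activity vs vehicle.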

cysteine cathepsins = assay: Cathepsin activity in lysates of treated 4T1 cells, substrate Z-Phe-Arg-AMC; format: cell-based, murine; conditions: 1 μM, 4 h, then 1 h, relative to vehicle control
Procedure, shortened: as §1

[1] = Preliminary phototoxicity screen with green light; format: cell-based; conditions: green light (520–525 nm); data not shown

CTSB, sequence (P10605 80-339): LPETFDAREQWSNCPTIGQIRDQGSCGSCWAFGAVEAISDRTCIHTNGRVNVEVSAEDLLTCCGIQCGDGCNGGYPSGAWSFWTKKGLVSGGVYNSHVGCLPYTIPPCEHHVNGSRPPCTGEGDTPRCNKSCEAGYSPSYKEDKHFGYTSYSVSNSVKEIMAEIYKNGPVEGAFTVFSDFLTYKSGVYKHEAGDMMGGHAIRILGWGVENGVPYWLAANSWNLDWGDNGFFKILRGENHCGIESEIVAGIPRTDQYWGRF

Row | Compound | Percent activity of cysteine cathepsins, substrate Z-Arg-Arg-AMC, Dark (CTSB; dark) [%] | Percent activity of cysteine cathepsins, substrate Z-Arg-Arg-AMC, Light (CTSB; green light 10 min) [%] | Percent activity of cysteine cathepsins, substrate Z-Phe-Arg-AMC, Dark (cysteine cathepsins; dark) [%] | Percent activity of cysteine cathepsins, substrate Z-Phe-Arg-AMC, Light (cysteine cathepsins; green light 10 min) [%] | phototoxicity in preliminary screen [1]
1 | CCOC(=O)[C@H]1O[C@@H]1C(=O)N[C@@H](CC(C)C)C(=O)NCCC(C)C [Compound E64d] | <5 | <5 | 18 ± 4 | 21 ± 4 | –
2 | [Ru(dppn)(dqpy)-(py)](PF6)2 | – | – | – | – | showed phototoxicity
